GSTO1 counter – blocks human GSTO1 in RBBP9 counter-screen. AID 1974. 1.1% of 300,000 active. recombinant GSTO1, activity-based probe fluorescence polarization. P78417. inhibition, % at 5.96 µM;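 active = inhibition above the campaign mean inhibition plus 3 SD, cut at about 35% in these data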
Target sequence (P78417 whole entry, looked up): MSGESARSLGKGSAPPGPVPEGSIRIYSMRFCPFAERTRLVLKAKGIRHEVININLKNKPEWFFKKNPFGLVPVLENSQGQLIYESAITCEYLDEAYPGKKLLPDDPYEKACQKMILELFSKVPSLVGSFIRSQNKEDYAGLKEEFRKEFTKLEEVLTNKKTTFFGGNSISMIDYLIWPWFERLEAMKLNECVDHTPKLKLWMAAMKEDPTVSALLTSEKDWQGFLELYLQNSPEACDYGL
Apaf-1 inh – inhibitors of human Apaf-1 apoptosome. reconstituted apoptosome caspase-3 activity, DEVD-Rh110 fluorescence. O14727. 0.71% of 330,000 active. AID 489030. inhibition, % at 20 µM; active = inhibition of at least 40% at 20 µM
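Medium: Hepes buffer, pH 7.5 / System: biochemical Apaf-1 apoptosome reconstitution / Measured by: Rh110 fluorescence, excitation 480 nm, emission 540 nm / Times: compound with Apaf-1, dATP, procaspase-3 30 min, then 50 min reaction, room temperature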
PP5 primary – PP5 (human) phosphatase inhibition; P53041; purified PP5c, OMFP substrate fluorescence; inhibition, % at 6.7 µM; 0.18% of 320,000 active; AID 1987;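 active = inhibition above the campaign's mean inhibition across all tested compounds plus 3 SD, cut at about 9.5% in these data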
TDP2 absorb – TDP2 (human) inhibition, absorbance primary screen. O95551. recombinant TDP2, T5PNP hydrolysis, p-nitrophenol absorbance 415 nm. 0.34% of 370,000 active. inhibition, % at 12.8 µM;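 active = inhibition above the mean of all tested compounds plus 3 SD, set per campaign, cut at about 25% in these data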
Target sequence (O95551 whole entry, looked up): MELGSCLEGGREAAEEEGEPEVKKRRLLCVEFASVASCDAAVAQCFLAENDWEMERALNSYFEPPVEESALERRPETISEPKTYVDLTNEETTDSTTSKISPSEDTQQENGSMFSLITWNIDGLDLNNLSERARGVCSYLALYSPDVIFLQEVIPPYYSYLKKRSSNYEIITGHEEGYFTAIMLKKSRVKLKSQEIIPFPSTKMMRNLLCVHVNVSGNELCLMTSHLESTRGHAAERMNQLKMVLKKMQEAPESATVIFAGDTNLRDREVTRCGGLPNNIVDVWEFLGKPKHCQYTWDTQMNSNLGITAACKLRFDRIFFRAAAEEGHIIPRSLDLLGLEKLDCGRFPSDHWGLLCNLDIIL
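Read-out basis: percent inhibition. System: recombinant human TDP2. Buffer or medium: Mg2+-containing Tris-HCl buffer, pH 7.5. Repeats: single replicate. Timing: reaction 2 h, 37 °C. Benchmarks: high control without enzyme, low control DMSO plus TDP2. Probe or stimulus: 5 mM T5PNP. Doses: 12.8 µM only. Measured by: epi absorbance of p-nitrophenol freed from T5PNP by hydrolysis.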
PP1 counter – blocks human PP1-alpha phosphatase, a PP5 counter-screen | purified PP1alpha, OMFP fluorescence | inhibition, % at 6.7 µM | 0.9% of 320,000 active | AID 2235;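 active = inhibition above the mean inhibition of all tested compounds plus 3 SD, computed separately for each screening campaign, cut at about 15% in these data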
Apaf-1 inh conf2 – confirmation of Apaf-1 inhibitors; shares compounds with Apaf-1 inh; reconstituted apoptosome, caspase-3 DEVD-Rh110 fluorescence; inhibition, % at 20 µM; 25% of 1,800 active;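 active = mean inhibition of at least 40% at 20 µM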
Rh110 quench – Rh110 signal interference in Apaf-1 inhibitor counter-screen; shares compounds with Apaf-1 inh; Rh110 fluorescence interference, quenched caspase reaction; activation (fluorescence interference), % at 20 µM; 1,800 tested, under 10 active; AID 504615;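 active = signal rise of 40% or more at 20 µM, treated as a fluorescence artifact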
Fluor interf inh – counter-screen for Apaf-1 inhibitors: fluorescence interference, dose response | shares compounds with Apaf-1 inh | fluorescence interference counterscreen, Apaf-1 assay format | IC50, µM | 460 tested, under 10 active | AID 588538; call rule not given here
Numbers stand for hits; - = inactive; . = no result shown. The list is not random: actives were taken first. Their share in the collection is about 2.1%.

SMILES	GSTO1 counter	Apaf-1 inh	PP5 primary	TDP2 absorb	PP1 counter	Apaf-1 inh conf2	Rh110 quench	others
Cc1ccc(SCC(=O)OCC(=O)NCCNC(=O)COC(=O)CSc2ccc(C)c(C)c2)cc1C	-	40	-	-	-	-	-
CCN1CCN(c2ccc(S(=O)(=O)N3CCCCC3)cc2NC(=O)/C=C/c2cc(OC)ccc2OC)CC1	-	46	-	-	-	-	-
CN(CCO)C1CN(Cc2cn(Cc3ccccc3F)nn2)S(=O)(=O)C1 (centres undefined)	.	.	.	-	.	.	.
Cc1cc(C)cc(NC2=C(N)C(=O)c3ccccc3C2=O)c1	-	74	-	.	-	-	-
COc1ccc(CNc2ncnc(N)n2)cc1	-	-	-	-	-	.	.
Cc1cc(C)c(S(=O)(=O)/N=C2\C=C(NS(=O)(=O)c3ccccc3)C(=O)c3ccccc32)c(C)c1	60.2	63.5	-	-	-	48.4	-	Fluor interf inh=-
O=[N+]([O-])c1ccc(C[n+]2cccc3c4ccccc4ccc32)cc1	-	-	-	-	-	.	.
O=C(Nc1ccncc1)c1cc(-c2cccc(Br)c2)nc2ccccc12	-	47	-	-	-	-	-
O=C(O)c1ccccc1NSc1ccccc1[N+](=O)[O-]	-	-	-	-	-	.	.
Cc1cc(NC(=O)CCCn2nc([N+](=O)[O-])c(Br)c2C)no1	-	40	-	-	-	-	-
O=C(Cn1nnc(-c2ccccc2)n1)NCc1ccco1	-	-	-	-	-	.	.
Cc1c(C(=O)Nc2ccc(S(=O)(=O)N(C)C3CCN(C)CC3)cc2)oc2ccccc12	.	52.6	-	-	-	-	-
Cc1cccc(C(=O)Nc2nc3ncccn3c2-c2ccccc2)c1	.	.	.	-	.	.	.
COc1ccc(S(=O)(=O)NCc2ccc3c(c2)cc(C)n3C)cc1	-	50.7	-	-	-	-	-
CCc1ccc(CCNC(=O)OCCCN2CCC3(CCC(c4ccccc4)CC3)C2=O)cc1 (centres undefined)	.	.	.	-	.	.	.
N#Cc1ccc(NCCCN2CCC(C(O)(c3ccccc3)c3ccccc3)CC2)cc1	.	.	.	-	.	.	.
NC(N)=N/N=C/c1ccc(OCc2ccccc2)cc1	-	-	-	-	-	.	.
CCCCCCCCN1C(=O)[C@@H](CC(=O)N2CCN(C(=O)c3ccco3)CC2)C[C@@]2(C(=O)OC)C1=C[C@H](C1CCCC1)O[C@@H]2C	.	.	.	-	.	.	.
O=C(CSc1nnc(-c2ccccc2)n1-c1ccc(Cl)cc1)c1ccc(F)cc1	.	.	.	-	.	.	.
CCOc1ccccc1C(=O)Nc1ccc2nc(C)[nH]c(=O)c2c1	.	.	.	-	.	.	.
COc1ccc(-c2sc3ccccc3c2-c2ccc(OCCN3CCCCC3)cc2)cc1	.	55	.	-	.	-	-
O=C(NCC1CCCCC1)c1ccc(=O)[nH]c1	-	-	-	-	-	.	.
COc1ccccc1-c1sc2ccccc2c1-c1ccc(OCCN2CCCCC2)cc1	.	62	.	.	.	-	-
Cc1ccccc1N(C)C(=O)C1CCCN1S(=O)(=O)c1cccc2cccnc12 (centres undefined)	.	.	.	-	.	.	.
CCC[C@@H](CN1CCC[C@H]1CN1C(N)=NC[C@@H]1Cc1ccccc1)N1C[C@@H]([C@H](C)CC)N(CCCC2CCCC2)C1=N	.	77	.	.	.	-	-
SMILES	GSTO1 counter	Apaf-1 inh	PP5 primary	TDP2 absorb	PP1 counter	Apaf-1 inh conf2	Rh110 quench	others
COC(=O)C1CN(Cc2ccccc2)CCS(=O)(=O)N1Cc1ccc(C(F)(F)F)cc1 (centres undefined)	.	.	.	-	.	.	.
CCC(CO)Oc1cc(NCc2cccc(Cl)c2)c2ncn(C(C)C)c2c1 (centres undefined)	.	73	.	.	.	-	-
O=C(OCC(=O)N1CCN(S(=O)(=O)c2ccc(Cl)cc2)CC1)c1ccc([N+](=O)[O-])o1	-	69	-	-	-	-	-
Cc1ccc(C)c2[nH]c(=O)c(C(c3nnnn3Cc3ccco3)N3CCc4ccccc4C3)cc12 (centres undefined)	-	70.6	-	-	-	-	-
CCC[C@@H](CN1CCC[C@H]1CN1C(N)=NC[C@@H]1Cc1ccccc1)N1C[C@@H](Cc2ccccc2)N(CCc2ccc(Cl)c(Cl)c2)C1=N	.	78	.	-	.	-	-
O=C(CCn1nnc2ccccc21)N1CCN(c2ccccc2F)CC1	.	.	.	-	.	.	.
CCN1/C(=C/c2ccc3ccccc3[n+]2CC)C=Cc2ccccc21	-	41	-	-	-	-	-
COc1ccc(S[C@]2(C(=O)N(C)C)CC(=O)N(C(=O)CCc3ccccc3)[C@@H]2c2ccc(OC)cc2)cc1	.	.	.	-	.	.	.
COc1ccc2sc(-c3ccccc3OC)c(-c3ccc(OCCN(C)C)cc3)c2c1	.	65	.	-	.	-	-
COC(=O)c1ccc2c(=O)n(CCCCCC(=O)N3CCN(c4ccccc4)CC3)c(=O)[nH]c2c1	-	47	-	-	-	-	-
COc1ccc(NC(=S)NC(NC(C)=O)C(Cl)(Cl)Cl)c([N+](=O)[O-])c1 (centres undefined)	-	-	-	-	-	.	.
Cc1nn2c(-c3ccncc3)nnc2c2ccccc12	-	74	-	-	-	86	-	Fluor interf inh=-
COc1ccc(C(C)c2cc3c(cc2OCC(=O)O)OCO3)cc1 (centres undefined)	.	.	.	-	.	.	.
CC(C)CN1C(=O)C[C@]2(C(=O)N(C)c3ccc(NC(=O)C(F)(F)F)cc32)C1c1ccccc1 (some centres undefined)	.	.	.	-	.	.	.
CCCCCc1cc(=O)oc2c(C(CCN3CCCC(C)C3)c3ccc(OC)cc3)c(OC)cc(OC)c12 (centres undefined)	-	65.5	-	-	-	-	-
COC(=O)[C@]12C[C@H](CC(=O)NCC3CCCCC3)C(=O)N(Cc3ccco3)C1=C[C@H](C(C)(C)C)O[C@@H]2C	.	.	.	-	.	.	.
COc1cccc(-c2sc3ccc(OC)cc3c2-c2ccc(C(N)=O)cc2)c1	.	-	-	-	-	.	.
CC(Oc1cccc(Cl)c1)C(=O)Nc1cc(S(=O)(=O)N2CCOCC2)ccc1N1CCCCC1 (centres undefined)	-	48	-	-	-	43	-	Fluor interf inh=-
CCOc1ccc(NS(=O)(=O)c2ccc(C(=O)N(CC)CC(=O)NCc3cccs3)cc2)cc1	-	61.2	-	-	-	-	-
O=C(OC12CCCN(C1)/C(=C/c1ccccc1)C2)c1cccc(F)c1 (centres undefined)	.	.	.	-	.	.	.
CC1CCN(CCc2nc3cc(NC(=O)COc4ccccc4)ccc3n2C)CC1	-	52.4	-	-	-	-	-
CC(C)[C@H](CN1CCC[C@H]1CN1C(N)=NC[C@@H]1Cc1ccccc1)N1C[C@@H](Cc2ccccc2)N(CCc2ccc(Cl)c(Cl)c2)C1=N	.	82	.	.	.	-	-
CC(=O)Nc1sc(C)c(C)c1C(=O)OCC(=O)Nc1cccc(C)c1	.	-	.	-	.	.	.

Compound activity (PubChem BioAssay)
